Test results taken from ChEMBL document CHEMBL1157720, “Development of carbohydrate-derived inhibitors of acid sphingomyelinase” (Bioorg Med Chem, 2010).
The source made the active and inactive calls. No cut-off for these calls is given here.

Tests used:
[1] = Inhibition of aSMase in rat brain microsomal homogenate by fluorescence assay
[2] = target: T1, Sphingomyelin phosphodiesterase 2 (Rattus norvegicus, UniProt Q9ET64); experiment: Inhibition of nSMase in rat brain microsomal homogenate by micellar 14C-sphingomyelin assay
T1 sequence (Q9ET64 whole entry): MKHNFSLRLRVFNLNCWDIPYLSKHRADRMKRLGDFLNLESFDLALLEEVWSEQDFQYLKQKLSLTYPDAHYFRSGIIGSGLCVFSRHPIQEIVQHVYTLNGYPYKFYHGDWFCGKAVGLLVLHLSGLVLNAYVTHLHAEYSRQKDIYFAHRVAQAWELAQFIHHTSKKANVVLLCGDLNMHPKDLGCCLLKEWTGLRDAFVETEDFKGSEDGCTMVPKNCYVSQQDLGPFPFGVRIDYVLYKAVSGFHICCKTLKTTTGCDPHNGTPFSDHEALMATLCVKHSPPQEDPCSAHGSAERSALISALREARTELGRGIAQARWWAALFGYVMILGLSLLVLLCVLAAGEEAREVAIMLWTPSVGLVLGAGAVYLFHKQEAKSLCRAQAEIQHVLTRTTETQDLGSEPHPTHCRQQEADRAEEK

Rattus norvegicus = organism: Rattus norvegicus; conditions: Brain, Microsomal
HEK293 = experiment: Inhibition of dexamethasone-induced apoptosis in HEK293 cells assessed as decrease in DNA fragmentation at 1 to 2 uM after 7 hrs by ELISA; format: functional, cell-based; conditions: Homo sapiens
Procedure, shortened: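 HEK-293 cells in medium with BrdU labelling solution (10 µM final) were plated at about 0.5 × 10³ cells/well. After 16 h they were washed and re-fed, then given 10^-8 M dexamethasone plus inhibitor for 7 h. Supernatant went to an anti-BrdU ELISA (secondary antibody, TMB), with absorbance at 370 nm. Quintuplicate.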

IC50 [1]	IC50 [2]	Km (Rattus norvegicus)	Compound	Activity (HEK293)
> 50 µM	–	–	O=P(O)(O)OC[C@H]1OC(O)[C@H](OP(=O)(O)O)[C@@H](O)[C@@H]1OP(=O)(O)O (some centres not stated)	–
–	> 100 µM	0.53 µM	CCCCCC/C=C\C=C/C/C=C\C/C=C\CCCC(=O)OC(COC(=O)CCCCCCCCCCCCCCCCC)COP(=O)(O)O[C@@H]1[C@H](O)[C@H](OP(=O)(O)O)[C@@H](O)[C@H](OP(=O)(O)O)[C@H]1O (some centres not stated)	–
39.6 µM	> 100 µM	–	CCS(=O)(=O)OC[C@H]1OC(O)[C@H](OP(=O)(O)O)[C@@H](O)[C@@H]1OP(=O)(O)O (some centres not stated)	–
0.44 µM	> 100 µM	–	CCCCCCCCCCCCS(=O)(=O)OC[C@H]1OC(O)[C@H](OP(=O)(O)O)[C@@H](O)[C@@H]1OP(=O)(O)O (some centres not stated)	Active
> 50 µM	–	–	O=P(O)(O)OC[C@H]1OC[C@H](OP(=O)(O)O)C[C@@H]1OP(=O)(O)O	–
–	> 100 µM	–	CCCCCCS(=O)(=O)OC[C@H]1OC(O)[C@H](OP(=O)(O)O)[C@@H](O)[C@@H]1OP(=O)(O)O (some centres not stated)	–
2.34 µM	> 100 µM	–	CCCCCCCCS(=O)(=O)OC[C@H]1OC(O)[C@H](OP(=O)(O)O)[C@@H](O)[C@@H]1OP(=O)(O)O (some centres not stated)	–
